Series [1] can be described thus: Aqueous solubility of the compound. The series is classed as physicochemical. An outline of the steps: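 Excess solid (3–5 mg) shaken in 0.5 mL water for 3 days, then centrifuged at 10,000g for 5 min. Supernatant diluted in water and analysed by LC/MS with UV peak area at 310 nm. Concentration read from a previously determined calibration curve, corrected for dilution.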

For series [2], the system named is Mycobacterium tuberculosis. Nature of the series: Antitubercular activity against Mycobacterium tuberculosis H37Rv by oxygen depletion assay. The series is classed as functional. Put shortly: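 Early-log Mtb cultures in Dubos broth were diluted 100-fold and sealed at a 0.5 head-space ratio, then stirred for 20 days to reach NRP-2. The cells were handled anaerobically and exposed to 1.95–500 μM drug in two-fold dilutions for 7 days at 37°C. After three washes, the cells were spotted on 7H11 agar for 3 weeks. MAC was taken as the concentration giving 90% reduction in visible growth.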

Series [3] deals with Mycobacterium tuberculosis. Kind of series: Antitubercular activity against Mycobacterium tuberculosis H37Rv under aerobic conditions. Format: functional. Put shortly: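 Broth dilution MIC99 against Mtb H37Rv (ATCC 27294) and its H37Rv mutants under aerobic conditions. Compound stocks were made in DMSO at 20 mM.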

≈ marks a conversion by molar mass, not a printed value.

Consider `C[C@@H]1Oc2nc([N+](=O)[O-])cn2C[C@@H]1OCc1ccc(OC(F)(F)F)cc1`, for which, in series [1], the solubility was determined as 9.89 µg/mL (≈ 26.5 µM). In addition, in series [2], the MAC was 16 µM. The same molecule gave a minimal inhibitory concentration (MIC) in series [3] of 0.2 µM (≈ 0.0747 µg/mL).

`O=[N+]([O-])c1cn2c(n1)OC[C@@H](OCc1ccc(OC(F)(F)F)cc1)C2` [PRETOMANID] registered a solubility in series [1] of 10.2 µg/mL (≈ 28.4 µM). The MAC in series [2] stood at 8 µM. The same molecule registered an MIC in series [3] of 0.4 µM (≈ 0.144 µg/mL).

`C[C@H]1Oc2nc([N+](=O)[O-])cn2C[C@@H]1OCc1ccc(OC(F)(F)F)cc1`: the concentration in solution in series [1] (solubility) came to 10.3 µg/mL (≈ 27.6 µM). This molecule also yielded an MAC in series [2] of 8 µM. In series [3], this molecule registered an MIC of 0.2 µM (≈ 0.0747 µg/mL).

The record behind these values is ChEMBL document CHEMBL1141552, “Synthesis and antitubercular activity of 7-(R)- and 7-(S)-methyl-2-nitro-6-(S)-(4-(trifluoromethoxy)benzyloxy)-6,7-dihydro-5H-imidazo[2,1-b][1,3]oxazines, analogues of PA-824” (Bioorg Med Chem Lett, 2008).
